Hits are enriched below; roughly 3.8% of the tested compounds scored in any of these assays.
Kir21 inh – Kir2.1 (mouse) channel inhibition; AID 1672; P35561; B-score at 10 µM; 310,000 compounds, 0.85% hits; HEK293-Kir2.1, FluxOR thallium flux fluorescence; active compounds read low;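 active = fluorescence ratio B-score at or below minus 3 SD of library scores, with starting-brightness B-score within 2 SD, cut at about -4.2 in these data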;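 note: channel flux triggered by added potassium and thallium sulfate stimulus; B-score of peak minus minimum fluorescence over baseline after thallium stimulus; more negative B-score means stronger Kir2.1 block with less thallium influx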
KCNQ1 inh – inhibitors of human KCNQ1 potassium channel; P51787; CHO-K1 KCNQ1, FluxOR thallium flux fluorescence; active compounds read high; B-score at 10 µM; 310,000 compounds, 1.3% hits; AID 2642;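 active = compounds whose thallium flux B-score, printed positive for inhibition, exceeds three library SD while starting fluorescence stays within three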;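 note: channel opened by potassium depolarization with thallium stimulus after 20 min compound exposure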
KCNK3 block – human KCNK3 channel inhibition, primary screen; O14649; CHO-KCNK3 thallium flux, FluxOR fluorescence; active compounds read low; B-score at 10 µM; 340,000 compounds, 0.84% hits; AID 602410;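 active = B-score under library mean minus 4 SD, starting fluorescence ratio at most library mean plus 5 SD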;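 note: more negative B-score means stronger inhibition of thallium flux through KCNK3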
KCNQ1 act – human KCNQ1 channel potentiation or activation; 310,000 compounds, 0.35% hits; CHO-K1 KCNQ1, thallium flux FluxOR fluorescence; active compounds read high; B-score at 10 µM;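 active = fluorescence ratio B-score, a plate-corrected score, at least three library SD, with initial intensity B-score within 5 SD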
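Material: CHO-K1 cells stably expressing KCNQ1. Medium: assay buffer for compound exposure, DMSO matched across wells. Reagent: K+/Tl+ depolarizing stimulus. Compound dosing: single-concentration screen. Times: 37 °C overnight plating, 90-min dark dye load, 20-min compound pretreatment. Technique: FluxOR Tl+ flux fluorescence.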
hERG rescue – shields human hERG channel from block by proarrhythmic agents. Q12809. CHO-hERG, FluxOR thallium flux, dofetilide IC70 present. activation (rescue from dofetilide block), less the hit threshold, % at 10 µM. 310,000 compounds, 0.51% hits. AID 1511;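 active = activation above the mean of controls blocked by dofetilide plus 5 SD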;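 note: thallium influx through hERG after potassium depolarization seen as dye fluorescence rise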
KCNK9 inh – inhibitors of human KCNK9 two-pore domain potassium channel. HEK293 KCNK9, FluxOR thallium flux fluorescence; active compounds read low. B-score at 10 µM. 310,000 compounds, 1.2% hits;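 active = ratio B-score over 3 SD below the library mean, with starting fluorescence within 5 SD of its mean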;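 note: negative B-score means less thallium flux so channel inhibition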
KCNK9 inh conf – confirmation of human KCNK9 potassium channel inhibitors. shares compounds with KCNK9 inh. AID 492992. inhibition, % at 10 µM. 4,900 compounds, 43% hits. HEK293 KCNK9 cells, FluxOR thallium flux fluorescence;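 active = thallium signal inhibited by more than 5 SD of the compound-free buffer control wells, on both duplicate plates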;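 note: 0% = assay buffer control wells without compound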
Kir2-1 spec – selectivity of KCNK9 modulators against mouse Kir2.1. Kir2.1 cells, FluxOR thallium flux fluorescence. inhibition, % at 10 µM. shares compounds with KCNK9 inh. 4,900 compounds, 4% hits;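 active = thallium signal drop more than 5 SD beyond the mean of the no-compound control wells, seen in both duplicate plates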;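 note: signal is fluorescence rise after thallium addition divided by baseline fluorescence; plate controls were assay buffer only for no effect and full block by chlorpromazine control for full effect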
KCNK9 uninduced – non-induced cell nonspecific activity of KCNK9 modulators | non-induced KCNK9-HEK293, FluxOR thallium flux | inhibition, % at 10 µM | 4,900 compounds, 40% hits | shares compounds with KCNK9 inh | AID 492997;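 active = thallium signal drop beyond 5 SD of the untreated control mean, on both duplicate plates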;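 note: plate controls were buffer only IC0 wells for no effect and SID17386958 at its maximal inhibitory level for full effect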
Numbers without * were called inactive; i = inactive; / = no result shown.

SMILES	Kir21 inh	KCNQ1 inh	KCNK3 block	KCNQ1 act	hERG rescue	KCNK9 inh	KCNK9 inh conf	Kir2-1 spec	KCNK9 uninduced
CCOC(=O)C(Oc1ccc2c(-c3ccc(OC)cc3)cc(=O)oc2c1C)c1ccccc1 (stereo not drawn)	1.4	i	i	i	-5	-11*	50%*	i	32%*
CCC(C)(C)c1ccc(OCCCC[n+]2cccc(C)c2)c(C(C)(C)CC)c1	-6.4*	10*	i	i	-29	-9.4*	38%*	66%*	28%*
CCCOC(=O)Cn1cnc2scc(-c3ccc(C)cc3)c2c1=O	0.9	i	i	i	-8	i	i	i	i
Cc1ccc(NC(=S)NCCSc2ccc(Cl)cc2)cc1	0.13	i	i	i	-3	i	/	/	/
COc1ccc(/C=C2\SC(=S)N(C(Cc3ccccc3)C(=O)O)C2=O)cc1 (stereo not drawn)	0.32	i	i	i	-15	i	i	i	i
C[n+]1c2n(c3ccccc31)N=C(c1cc(C(C)(C)C)c(O)c(C(C)(C)C)c1)CS2	-7.8*	7*	-13*	i	-38	-19*	76%*	46%*	32%*
CCOc1cc(/C=C2\C(=O)N(Cc3ccc(C)cc3)C(C)=C2C(=O)OC)ccc1O	-0.95	7*	i	i	-8	-11*	41%*	i	32%*
Cc1ccc(/C=C2/SC(=S)N(C3CCCCC3)C2=O)o1	-0.19	i	i	i	-8	i	i	i	i
COc1ccc(/C=C2\SC(=S)N(CCC(=O)NCCCn3ccnc3)C2=O)cc1	0.48	i	i	i	-13	i	/	/	/
O=C(CSc1ccccc1)N1CCCC(N2CCN(c3cccc(Cl)c3)CC2)C1 (stereo not drawn)	-1.9	i	i	i	-8	i	/	/	/
COc1ccc(OC)c(Nc2nc(N(C)c3ccccc3)nc(N)c2[N+](=O)[O-])c1	1.4	i	i	i	-4	i	/	/	/
COc1ccc(Br)cc1CN1CCCCCC1	0.4	i	i	i	-6	i	/	/	/
CCc1cc(C(=O)Nc2cc(S(=O)(=O)N(CC)CC)ccc2N2CCN(C)CC2)sc1C	0.6	i	i	i	-14	i	/	/	/
O=C(CN1C(=O)NC2(CCCC2)C1=O)OCc1cccc(Br)c1	/	/	i	/	/	/	/	/	/
COc1ccccc1OCC(=O)N(Cc1nc(-c2ccc(Cl)cc2)no1)C(C)C	-0.5	i	i	i	-8	i	/	/	/
COc1cc(CNCCCN2CCOCC2)ccc1OCC(=O)NC(C)(C)C	0.08	i	i	i	2	i	/	/	/
COc1ccc(C(CNC(=O)c2oc3c(Cl)cccc3c2C)N2CCCC2)cc1 (stereo not drawn)	-0.68	i	i	i	-9	i	/	/	/
O=C(NCCc1ccccn1)c1n[nH]c(=O)c2ccccc12	-0.38	i	i	i	-5	i	/	/	/
COc1ccc(CCNC(=O)N2c3ccccc3Sc3ccccc32)cc1	-2.6	i	i	i	-9	i	i	i	i
CC(C)Cn1c(/C=N/Nc2nc3ccccc3[nH]2)nc2ccccc21	-1.5	11*	i	i	-4	i	27%*	i	i
COc1ccc(CN2CCCC(C(=O)c3cccc(OC(C)C)c3)C2)cc1Cn1cccn1 (stereo not drawn)	-0.76	i	i	i	-23	i	i	i	i
CCN(CC)S(=O)(=O)c1ccc(NC(=O)CNC2CCCCC2)cc1	-0.08	i	i	i	-10	i	/	/	/
COc1ccc(NC(=O)CSc2nc3ccccc3nc2N2CCCC2)cc1	0.23	i	i	i	-5	i	i	i	i
O=C(NCCc1ccccc1)c1ccc2nc(N3CCOCC3)sc2c1	1	i	i	i	-8	i	/	/	/
CC1CCCN(c2nc(-c3cccnc3)nc3scc(-c4ccccc4)c23)C1 (stereo not drawn)	-0.22	i	i	i	-15	-9.1*	35%*	i	35%*
SMILES	Kir21 inh	KCNQ1 inh	KCNK3 block	KCNQ1 act	hERG rescue	KCNK9 inh	KCNK9 inh conf	Kir2-1 spec	KCNK9 uninduced
CCCCN(C)S(=O)(=O)c1cc(Br)cc2c1N(C(=O)C1CC1)CC2	0.04	i	i	i	-7	i	/	/	/
CCN(CC)c1nc(C(N)=O)cc(-c2ccccc2)n1	-0.01	i	i	i	-8	-8.5*	i	i	i
O=C(OCCN1C(=O)c2ccccc2C1=O)c1cc(S(=O)(=O)N2CCOCC2)ccc1F	-0.85	i	i	i	-9	i	/	/	/
c1ccc(SCCN2CCN(c3ccccc3)CC2)cc1	0.53	i	i	i	-8	i	i	i	i
Cc1ccc(N2CCN(S(=O)(=O)c3ccc(Cl)s3)CC2C)cc1 (stereo not drawn)	-0.09	i	i	i	-9	i	i	i	i
Cc1ccc(N=Nc2c(O)ccc3n[nH]nc23)cc1	2.8	i	i	i	-9	i	i	i	i
CCS(=O)(=O)C1=NN2C(=N)/C(=C\c3ccc(OS(=O)(=O)c4ccccc4)c(OC)c3)C(=O)N=C2S1	0.88	i	/	i	-30	i	/	/	/
CCOC(=O)c1c(NC(=O)CSc2nc3ccccc3s2)sc(C)c1C	1.6	i	i	i	-11	i	i	i	i
Cc1cc(-c2ccccc2)c2c3c(c(-c4ccccc4)n2n1)c(=O)n(C)c(=O)n3C	-0.25	i	i	i	-6	-8.8*	i	i	36%*
COc1ccc2c(c1)c(CC(=O)OC(C)C(=O)N(C)C)c(C)n2C(=O)c1ccc(Cl)cc1 (stereo not drawn)	0.57	i	i	i	-12	i	i	i	i
O=C(NCC1CC1)c1ccc(Nc2nc3ccc(Br)cc3[nH]2)cc1	3	i	i	i	-13	i	/	/	/
Clc1ccc(-c2nnc(CCc3ccccc3)o2)c(Cl)c1	1.6	i	i	i	-3	i	i	i	i
Cc1cccc2nc(-c3cccnc3)c(Nc3ccccc3)n12	-1.2	i	i	i	0	i	/	/	/
O=C1CN(C(=O)/C=C/c2ccco2)c2ccccc2N1	0.46	i	i	i	-6	i	/	/	/
